The record followed here is ChEMBL document CHEMBL4610030, “Identification of human lactate dehydrogenase A inhibitors with anti-osteosarcoma activity through cell-based phenotypic screening” (Bioorg Med Chem Lett, 2020).

Test [1] addresses T1, L-lactate dehydrogenase A chain (Homo sapiens, UniProt P00338). The experiment in a line: Inhibition of human LDHA at 5 uM using NADH and pyruvate by microplate reader based assay relative to control. The method, boiled down:
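Recombinant-free description: hLDHA was incubated with pyruvate and NADH plus compound at 5 µM. NADH consumption was followed as the decrease in absorbance at 340 nm on a microplate reader and expressed as inhibitory rate.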

In test [2] the target is T1, L-lactate dehydrogenase A chain. The experiment in a line: Inhibition of human LDHA using NADH and pyruvate by microplate reader based assay. The gist of the method: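 hLDHA activity was measured with pyruvate and NADH across full dose-response to give EC50. The read-out was the decline in absorbance at 340 nm on a microplate reader.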
Test [3] shares this target. The experiment in a line: Binding affinity at human LDHA assessed as dissociation constant by isothermal titration calorimetry. The method, boiled down: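 Compounds were titrated into hLDHA by isothermal titration calorimetry to obtain Kd.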
Background: In ITC the heat of successive injections is recorded.

Test [4] concerns MG-63. The experiment in a line: Antiproliferative activity against human MG63 cells assessed as reduction in cell viability incubated for 24 to 72 hrs by IncuCyte zoom live cell analysis. In kind it is functional, cell-based.
A further test has as its system HOS. The experiment in a line: Antiproliferative activity against human HOS cells assessed as reduction in cell viability incubated for 24 to 72 hrs by IncuCyte zoom live cell analysis. Format: functional, cell-based.
A further test concerns SAOS-2. The experiment in a line: Antiproliferative activity against human Saos2 cells assessed as reduction in cell viability incubated for 24 to 72 hrs by IncuCyte zoom live cell analysis. Format: functional, cell-based.
For a further test, the system named is U2OS. The experiment in a line: Antiproliferative activity against human U2OS cells assessed as reduction in cell viability incubated for 24 to 72 hrs by IncuCyte zoom live cell analysis. Format: functional, cell-based.
Test [5] concerns MG-63. In words: Antiproliferative activity against human MG63 cells assessed as reduction in cell viability at 5 uM incubated by IncuCyte zoom live cell analysis. The settings on record: TDE = time-dependent effect. Format: functional, cell-based. The method, boiled down: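 MG-63 cells were exposed to 5 µM and imaged over time by IncuCyte Zoom live-cell analysis to follow growth.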

Test [6] deals with MG-63. The experiment in a line: Induction of apoptosis in human MG63 cells assessed as viable cells at 5 uM measured after 12 hrs by annexin V-propidium iodide staining-based flow cytometry (reference value: 98.11 %). Format: functional. The settings on record: MG-63, 12 h, read-out: Activity. The gist of the method: (§1)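 MG-63 cells were treated at 5 µM for 12, 18 or 24 h, or at 2, 5 or 10 µM for 24 h. Cells were then stained with annexin V-FITC/PI and analysed by flow cytometry for apoptotic populations.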
Background: In flow cytometry, cells or beads pass a laser one at a time.

In test [7] the test system is MG-63. The experiment in a line: Induction of apoptosis in human MG63 cells assessed as early apoptotic cells at 5 uM measured after 12 hrs by annexin V-propidium iodide staining-based flow cytometry (reference value: 0.14 %). In kind it is functional. The method, boiled down:
as §1

The test system of test [8] is MG-63. The experiment in a line: Induction of apoptosis in human MG63 cells assessed as late apoptotic cells at 5 uM measured after 12 hrs by annexin V-propidium iodide staining-based flow cytometry (reference value: 0.91 %). Format: functional. The method, boiled down:
as §1

Test [9] relates to MG-63. The experiment in a line: Induction of apoptosis in human MG63 cells assessed as necrotic cells at 5 uM measured after 12 hrs by annexin V-propidium iodide staining-based flow cytometry (reference value: 0.84 %). In kind it is functional. The gist of the method:
as §1

Test [10] concerns MG-63. The experiment in a line: Induction of apoptosis in human MG63 cells assessed as viable cells at 5 uM measured after 18 hrs by annexin V-propidium iodide staining-based flow cytometry (reference value: 98.11 %). The settings on record: MG-63, 18 h, read-out: Activity. Format: functional. The gist of the method: as §1
Test [11] has as its system MG-63. In words: Induction of apoptosis in human MG63 cells assessed as early apoptotic cells at 5 uM measured after 18 hrs by annexin V-propidium iodide staining-based flow cytometry (reference value: 0.14 %). In kind it is functional. The method, boiled down: as §1
In test [12] the test system is MG-63. In words: Induction of apoptosis in human MG63 cells assessed as late apoptotic cells at 5 uM measured after 18 hrs by annexin V-propidium iodide staining-based flow cytometry (reference value: 0.91 %). Format: functional. The method, boiled down:
as §1

Test [13] concerns MG-63. The experiment in a line: Induction of apoptosis in human MG63 cells assessed as necrotic cells at 5 uM measured after 18 hrs by annexin V-propidium iodide staining-based flow cytometry (reference value: 0.84 %). In kind it is functional. The gist of the method: as §1
Test [14] has as its system MG-63. The experiment in a line: Induction of apoptosis in human MG63 cells assessed as viable cells at 5 uM measured after 24 hrs by annexin V-propidium iodide staining-based flow cytometry (reference value: 96.30 to 98.11 %). In kind it is functional. The settings on record: MG-63, 24 h, read-out: Activity. The method, boiled down: as §1
In test [15] the test system is MG-63. The experiment in a line: Induction of apoptosis in human MG63 cells assessed as early apoptotic cells at 5 uM measured after 24 hrs by annexin V-propidium iodide staining-based flow cytometry (reference value: 0.14 to 0.16 %). Format: functional. The gist of the method:
as §1

Test [16] concerns MG-63. The experiment in a line: Induction of apoptosis in human MG63 cells assessed as late apoptotic cells at 5 uM measured after 24 hrs by annexin V-propidium iodide staining-based flow cytometry (reference value: 0.91 to 1.44 %). In kind it is functional. The gist of the method: as §1
For test [17], the system named is MG-63. In words: Induction of apoptosis in human MG63 cells assessed as necrotic cells at 5 uM measured after 24 hrs by annexin V-propidium iodide staining-based flow cytometry (reference value: 0.84 to 2.10 %). In kind it is functional. The method, boiled down:
as §1

Test [18] concerns MG-63. The experiment in a line: Induction of apoptosis in human MG63 cells assessed as viable cells at 2 uM measured after 24 hrs by annexin V-propidium iodide staining-based flow cytometry (reference value: 96.30 %). In kind it is functional. The settings on record: MG-63, 24 h, read-out: Activity. The method, boiled down: as §1
Test [19] deals with MG-63. In words: Induction of apoptosis in human MG63 cells assessed as early apoptotic cells at 2 uM measured after 24 hrs by annexin V-propidium iodide staining-based flow cytometry (reference value: 0.16 %). In kind it is functional. The gist of the method: as §1
For test [20], the system named is MG-63. In words: Induction of apoptosis in human MG63 cells assessed as late apoptotic cells at 2 uM measured after 24 hrs by annexin V-propidium iodide staining-based flow cytometry (reference value: 1.44 %). Format: functional. The gist of the method: as §1
Test [21] relates to MG-63. The experiment in a line: Induction of apoptosis in human MG63 cells assessed as necrotic cells at 2 uM measured after 24 hrs by annexin V-propidium iodide staining-based flow cytometry (reference value: 2.10 %). Format: functional. The gist of the method: as §1
For test [22], the system named is MG-63. In words: Induction of apoptosis in human MG63 cells assessed as viable cells at 10 uM measured after 24 hrs by annexin V-propidium iodide staining-based flow cytometry (reference value: 96.30 %). In kind it is functional. The settings on record: MG-63, 24 h, read-out: Activity. The method, boiled down:
as §1

The test system of test [23] is MG-63. The experiment in a line: Induction of apoptosis in human MG63 cells assessed as early apoptotic cells at 10 uM measured after 24 hrs by annexin V-propidium iodide staining-based flow cytometry (reference value: 0.16 %). Format: functional. The method, boiled down:
as §1

Test [24] has as its system MG-63. The experiment in a line: Induction of apoptosis in human MG63 cells assessed as late apoptotic cells at 10 uM measured after 24 hrs by annexin V-propidium iodide staining-based flow cytometry (reference value: 1.44 %). Format: functional. The gist of the method: as §1
Test [25] deals with MG-63. In words: Induction of apoptosis in human MG63 cells assessed as necrotic cells at 10 uM measured after 24 hrs by annexin V-propidium iodide staining-based flow cytometry (reference value: 2.10 %). In kind it is functional. The method, boiled down: as §1
For test [26], the system named is MG-63. In words: Induction of apoptosis in human MG63 cells measured after 24 hrs by annexin V-propidium iodide staining-based flow cytometry. In kind it is functional, cell-based. The gist of the method:
as §1

In test [27] the target is T1, L-lactate dehydrogenase A chain. The experiment in a line: Inhibition of LDHA in human MG63 cells assessed as reduction in lactate formation at 2 to 10 uM incubated for 4 hrs. Format: cell-based. The settings on record: MG-63. The method, boiled down:
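MG-63 cells were treated at 2, 5 and 10 µM for 4 h. Lactate was then measured in the culture medium and compared with untreated control, with P < 0.05.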

Test [28] shares this target. In words: Inhibition of LDHA in human MG63 cells assessed as reduction in extracellular acidification rate at 2 to 10 uM incubated for 4 hrs by seahorse XFe96 analyser based assay. The settings on record: MG-63. Format: cell-based.
Test [29] shares this target. In words: Inhibition of LDHA in human MG63 cells assessed as reduction in proton production rate at 2 to 10 uM incubated for 4 hrs by seahorse XFe96 analyser based assay. In kind it is cell-based. The settings on record: MG-63.
Test [30] has the same target. In words: Inhibition of LDHA in human MG63 cells assessed as increase in oxygen consumption rate incubated for 4 hrs by seahorse XFe96 analyser based assay. In kind it is cell-based. The settings on record: MG-63.

Active and inactive are the calls of the source. The calls are words filed in the database; no cut-off is given here.

As a reminder, the inhibition is how much of the control response was suppressed. The term EC50 denotes the concentration needed to bring the measured effect to its halfway point. Higher therefore signals a need for much substance. By Kd is commonly meant the constant that tells how readily two partners part at equilibrium. The term IC50 denotes the midpoint of a concentration-inhibition curve. With `COc1ccc(-n2c[n+]([O-])c(C(=O)Nc3ccccc3)c2C)cc1N1CCCCS1(=O)=O`, the inhibition in [1] was over 50%. This compound also had a concentration giving a half-maximal response (EC50) in test [2] of 3.03 µM. Besides, the dissociation constant (Kd) in [3] is 6.41 µM. Also, the half-inhibitory concentration (IC50) with MG-63 [4] turned out to be 6.47 µM; in the test with HOS it was 10.2 µM; with SAOS-2, 7.5 µM; with U2OS it was 14.9 µM.

Turning to `Cc1c(C(=O)Nc2ccccc2)[n+]([O-])cn1-c1ccc2[nH]c(CC(C)C)nc2c1`, the inhibition was 91.2% in test [1] and “Dose-dependent effect” in [30]. In addition, the EC50 in test [2] stood at 0.67 µM. Besides, the dissociation constant (Kd) in test [3] stood at 2.41 µM. Further, the Activity result in the test with MG-63 [5] was “Tde”; in the test on MG-63 [7] it was 0.34%; in the test with MG-63 [8], 5.08%; in the test on MG-63 [9], 2.3%; in the test with MG-63 [11] it was 1.32%; in the test with MG-63 [12] it was 10.37%. For the same compound, the Activity in the test with MG-63 [13] was 4.56%; with MG-63 [15], 1.1 - 3.47%; in the test with MG-63 [16], 12.28 - 19.86%; in the test on MG-63 [17] it was 8.3 - 10.1%; with MG-63 [19], 0.4%; in the test on MG-63 [20] it was 3.21%. Moreover, the Activity was 1.54% in the test with MG-63 [21]; 3.55% in the test with MG-63 [23]; 20.03% in the test on MG-63 [24]; 10.19% in the test on MG-63 [25]; “Dose-dependent effect” in the test on MG-63 [26]. Further, the IC50 in the test with MG-63 [4] was 2.93 µM; in the test on HOS it was 4.6 µM; in the test with SAOS-2 it was 5.1 µM; in the test on U2OS, 3.7 µM. Moreover, the viability at 5 µM in the test with MG-63 [6] is 92.3%; in the test on MG-63 [10], 83.8%; in the test on MG-63 [14], 66.6 to 78.3%. The viability at 2 µM with MG-63 [18] was 94.8%. Also, the viability at 10 µM in the test on MG-63 [22] worked out at 66.2%. Also, the inhibition result in test [27], in test [28] and in [29] was “Active” each time.

In turn, `Cc1c(C(=O)Nc2ccccc2)[n+]([O-])cn1-c1ccc2occc(=O)c2c1` gave an inhibition in test [1] of over 50%. For the same compound, it took 3.26 µM to reach a half-maximal effect in test [2] (EC50). In addition, in test [3], the equilibrium dissociation constant (Kd) was 9.85 µM. Moreover, the IC50 stood at 6.1 µM with MG-63 [4], 12.5 µM in the test with HOS, 13.6 µM with SAOS-2 and 9.5 µM in the test on U2OS.
